{"source": "ChEMBL document CHEMBL1240299", "about": "“C3-symmetric peptide scaffolds are functional mimetics of trimeric CD40L” (Nat Chem Biol, 2005)", "key": {"[1]": {"test_system": "D1", "assay": "Induction of mouse D1 cell maturation assessed as CD54 expression at 5 to 10 uM after 48 hrs by flow cytometry in presence of 10 ug/ml LPS inhibitor polymyxin B", "type": "functional, cell-based", "procedure,_shortened": "(§1)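 D1 cells (2×10^5 ml⁻¹, 48 h preculture) were treated 48 h with inducers in fresh medium. Assays were also run with polymyxin B present to exclude LPS-driven activation, and LPS at 10 µg ml⁻¹ was the reference stimulus. Cells were harvested in PBS/EDTA and surface maturation markers were measured by flow cytometry.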"}, "[2]": {"test_system": "D1", "assay": "Induction of mouse D1 cell maturation assessed as CD80 expression at 5 to 10 uM after 48 hrs by flow cytometry in presence of 10 ug/ml LPS inhibitor polymyxin B", "type": "functional, cell-based", "procedure,_shortened": "as §1"}, "[3]": {"biological_target": "Tumor necrosis factor receptor superfamily member 5 (Homo sapiens, UniProt P25942)", "sequence (P25942 whole entry)": "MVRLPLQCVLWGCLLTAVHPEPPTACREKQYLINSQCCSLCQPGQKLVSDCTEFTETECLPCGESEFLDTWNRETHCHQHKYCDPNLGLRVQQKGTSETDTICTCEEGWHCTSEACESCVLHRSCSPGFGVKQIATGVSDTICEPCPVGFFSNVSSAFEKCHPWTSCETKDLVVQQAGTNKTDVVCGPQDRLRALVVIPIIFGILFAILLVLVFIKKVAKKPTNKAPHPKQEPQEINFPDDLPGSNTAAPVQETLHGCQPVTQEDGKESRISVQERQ", "assay": "Inhibition of recombinant human CD40L:mouse CD8 tail binding to human CD40 by surface plasmon resonance method", "procedure,_shortened": "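hCD40:mIg was captured on an anti-mouse Ig chip. A fixed amount of soluble hCD40L:CD8 was premixed with increasing ligand concentrations, and the mixtures were injected at 25 °C in HBS-EP, 30 µl min⁻¹, 5 min association and 5 min dissociation. Regeneration was 50 mM HCl. Inhibition of CD40L binding was taken from reference-subtracted sensorgrams.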"}, "[4]": {"test_system": "BL-41", "assay": "Induction of apoptosis in CD40-positive human BL41 cells assessed as decrease in reduction in DiOC6 dye uptake after DAPI staining by epifluorescence microscopy", "type": "functional, cell-based"}, "[5]": {"test_system": "D1", "assay": "Induction of mouse D1 cell maturation assessed as CD86 expression at 5 to 10 uM after 48 hrs by flow cytometry in presence of 10 ug/ml LPS inhibitor polymyxin B", "type": "functional, cell-based", "procedure,_shortened": "as §1"}, "[6]": {"test_system": "BL-41", "assay": "Induction of apoptosis in CD40-positive human BL41 cells assessed as decrease in mitochondrial membrane potential after 16 hrs by mean fluorescence intensity", "type": "functional, cell-based", "procedure,_shortened": "(§2)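 BL41 Burkitt lymphoma cells in RPMI 1640 with 10% FBS were seeded at 5×10^5 ml⁻¹ and exposed to inducers at 37 °C (16 h). Apoptosis was read by flow cytometry, either as loss of DiOC₆(3) uptake (Δψm) or as annexin V–FITC/PI co-staining. Specific apoptosis % = (treated − control)×100/(100 − control). Values are means of three independent experiments.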"}, "[7]": {"test_system": "BL-41", "assay": "Induction of apoptosis in CD40-positive human BL41 cells assessed as level of CD40 expression by mean fluorescence intensity", "type": "functional, cell-based"}, "[8]": {"test_system": "BL-41", "assay": "Induction of apoptosis in CD40-positive human BL41 cells assessed as detection of phosphatidylserine expression using annexin V-FITC and propidium iodine staining by flow cytometry", "type": "functional, cell-based", "procedure,_shortened": "as §2"}, "[9]": {"test_system": "BL-41", "assay": "Induction of apoptosis in CD40-positive human BL41 cells assessed as reduction in DiOC6 dye uptake after DAPI staining"}, "[10]": {"biological_target": "T1, Tumor necrosis factor receptor superfamily member EDAR (Homo sapiens) (UniProt Q9UNE0)", "T1 sequence (whole entry)": "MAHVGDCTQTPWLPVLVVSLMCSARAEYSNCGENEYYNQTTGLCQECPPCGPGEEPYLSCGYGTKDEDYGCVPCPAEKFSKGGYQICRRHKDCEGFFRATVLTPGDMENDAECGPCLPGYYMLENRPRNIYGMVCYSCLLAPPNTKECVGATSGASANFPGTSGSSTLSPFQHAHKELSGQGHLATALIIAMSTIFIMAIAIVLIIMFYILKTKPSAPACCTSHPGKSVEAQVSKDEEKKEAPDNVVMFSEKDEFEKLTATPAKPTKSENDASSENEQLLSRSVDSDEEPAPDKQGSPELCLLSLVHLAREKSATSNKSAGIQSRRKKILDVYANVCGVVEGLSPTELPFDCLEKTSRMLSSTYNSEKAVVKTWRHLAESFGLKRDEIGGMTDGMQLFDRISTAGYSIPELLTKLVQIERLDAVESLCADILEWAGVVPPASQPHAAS", "assay": "Binding affinity to human Ectodysplasin-A receptor by surface plasmon resonance method", "procedure,_shortened": "(§3)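 TNFR:Fc fusion proteins were captured on an anti-Ig-coated CM5 chip at equivalent protein mass. An irrelevant IgG2a served as control surface. Ligands were injected at several concentrations at 25 °C in HBS-EP running buffer, pH 7.4, 30 µl min⁻¹ flow, 5 min association and 5 min dissociation, with 50 mM HCl regeneration. Reference-subtracted sensorgrams were fitted to binding models.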"}, "[11]": {"biological_target": "Tumor necrosis factor receptor superfamily member 3 (Homo sapiens) (UniProt P36941)", "sequence (P36941 whole entry, the tested form may be a part)": "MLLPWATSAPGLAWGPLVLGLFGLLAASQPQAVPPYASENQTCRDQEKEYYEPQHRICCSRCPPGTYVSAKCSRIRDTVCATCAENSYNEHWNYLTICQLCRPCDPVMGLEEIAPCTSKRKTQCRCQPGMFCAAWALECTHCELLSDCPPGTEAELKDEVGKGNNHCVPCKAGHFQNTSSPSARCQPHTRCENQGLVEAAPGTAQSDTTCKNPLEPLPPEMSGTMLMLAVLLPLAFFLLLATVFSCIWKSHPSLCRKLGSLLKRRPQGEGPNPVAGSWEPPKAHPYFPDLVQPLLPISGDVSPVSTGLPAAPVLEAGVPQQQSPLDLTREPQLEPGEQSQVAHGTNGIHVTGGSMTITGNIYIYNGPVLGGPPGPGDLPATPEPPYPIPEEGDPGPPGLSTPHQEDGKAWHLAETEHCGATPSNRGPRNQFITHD", "assay": "Binding affinity to human lymphotoxin beta receptor by surface plasmon resonance method", "procedure,_shortened": "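TNFR:Fc fusion captured at 5 µl min⁻¹ on a CM5 chip precoated by amine coupling with rabbit anti-mouse Ig or goat anti-human Ig (~10,000 RU). Mimetics injected at several concentrations at 30 µl min⁻¹, 5 min association and 5 min dissociation, 25 °C, HBS-EP pH 7.4. Regeneration 30 s with 50 mM HCl. Control-channel sensorgrams subtracted and fitted to binding models.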"}, "[12]": {"biological_target": "Tumor necrosis factor receptor superfamily member 10A (Homo sapiens) (UniProt O00220)", "sequence (O00220 whole entry)": "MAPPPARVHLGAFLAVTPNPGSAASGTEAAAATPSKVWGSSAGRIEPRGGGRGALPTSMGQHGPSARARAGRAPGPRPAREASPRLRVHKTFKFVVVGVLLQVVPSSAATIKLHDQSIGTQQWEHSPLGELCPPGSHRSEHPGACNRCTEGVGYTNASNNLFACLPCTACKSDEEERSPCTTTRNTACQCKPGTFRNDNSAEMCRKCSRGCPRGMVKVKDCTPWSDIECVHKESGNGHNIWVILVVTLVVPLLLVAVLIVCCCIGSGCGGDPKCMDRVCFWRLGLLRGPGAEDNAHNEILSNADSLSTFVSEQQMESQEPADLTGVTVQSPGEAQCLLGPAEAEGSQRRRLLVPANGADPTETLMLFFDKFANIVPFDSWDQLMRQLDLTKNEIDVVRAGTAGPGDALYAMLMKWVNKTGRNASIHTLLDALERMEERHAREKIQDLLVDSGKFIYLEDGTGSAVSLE", "assay": "Binding affinity to human TNF-related apoptosis-inducing ligand receptor 1 by surface plasmon resonance method", "procedure,_shortened": "as §3"}, "[13]": {"test_system": "A20", "assay": "Induction of apoptosis in mouse CD40-expressing mouse A20 cells assessed as decrease in mitochondrial membrane potential after 16 hrs by mean fluorescence intensity", "type": "functional, cell-based", "procedure,_shortened": "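Mouse A20 lymphoma cells treated at 37 °C and analysed by flow cytometry for reduced DiOC₆(3) uptake (loss of mitochondrial membrane potential). Result given as percentage specific apoptosis relative to untreated control cells.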"}, "[14]": {"biological_target": "T2, Tumor necrosis factor receptor superfamily member 17 (Mus musculus) (UniProt O88472)", "T2 sequence (whole entry)": "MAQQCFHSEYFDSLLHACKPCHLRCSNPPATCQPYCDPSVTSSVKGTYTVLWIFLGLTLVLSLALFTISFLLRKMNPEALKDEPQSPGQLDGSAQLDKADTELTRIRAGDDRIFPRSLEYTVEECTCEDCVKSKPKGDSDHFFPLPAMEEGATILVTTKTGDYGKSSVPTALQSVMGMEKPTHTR", "assay": "Binding affinity to mouse B-cell maturation protein by surface plasmon resonance method", "procedure,_shortened": "as §3"}, "[15]": {"test_system": "D1", "assay": "Induction of interleukin-12 production in mouse D1 cells by RT-PCR method", "type": "functional, cell-based", "procedure,_shortened": "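D1 cells, precultured 48 h at 2×10^5 ml⁻¹, were given fresh medium containing inducers. After incubation, RNA was analysed by comparative RT-PCR for IL-12 p40 mRNA, with Gapdh as housekeeping control. LPS at 10 µg ml⁻¹ served as reference stimulus.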"}, "[16]": {"biological_target": "T3, Tumor necrosis factor receptor superfamily member 1A (Homo sapiens) (UniProt P19438)", "T3 sequence (whole entry)": "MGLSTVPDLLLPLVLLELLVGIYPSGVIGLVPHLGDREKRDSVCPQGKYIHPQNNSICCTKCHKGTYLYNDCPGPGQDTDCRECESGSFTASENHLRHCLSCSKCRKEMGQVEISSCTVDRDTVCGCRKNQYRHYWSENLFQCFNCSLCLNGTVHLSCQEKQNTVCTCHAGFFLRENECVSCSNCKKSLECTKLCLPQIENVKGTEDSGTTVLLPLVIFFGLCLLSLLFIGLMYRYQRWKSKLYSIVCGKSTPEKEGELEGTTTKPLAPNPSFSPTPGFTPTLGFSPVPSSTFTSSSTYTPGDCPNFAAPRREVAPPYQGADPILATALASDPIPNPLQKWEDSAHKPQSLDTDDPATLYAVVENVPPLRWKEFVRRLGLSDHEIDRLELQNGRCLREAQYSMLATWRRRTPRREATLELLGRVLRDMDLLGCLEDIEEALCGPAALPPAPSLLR", "assay": "Binding affinity to human TNFR1 by surface plasmon resonance method", "procedure,_shortened": "as §3"}, "[17]": {"assay": "Activation of NF-kappaB pathway in mouse D1 cells assessed as increased degradation of IkappaBalpha protein by immunoblotting assay", "type": "functional, cell-based", "procedure,_shortened": "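D1 dendritic cells grown in IMDM with 10% FBS and 30% NIH/3T3 supernatant as GM-CSF source; 2×10^5 cells ml⁻¹ precultured 48 h, then fresh medium with inducers added. Cells washed, harvested in PBS/2 mM EDTA, lysed and immunoblotted for IκBα, with actin as loading reference; IκBα/actin band intensity ratio reported.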"}, "[18]": {"biological_target": "T4, Tumor necrosis factor receptor superfamily member 1B (Homo sapiens) (UniProt P20333)", "T4 sequence (whole entry)": "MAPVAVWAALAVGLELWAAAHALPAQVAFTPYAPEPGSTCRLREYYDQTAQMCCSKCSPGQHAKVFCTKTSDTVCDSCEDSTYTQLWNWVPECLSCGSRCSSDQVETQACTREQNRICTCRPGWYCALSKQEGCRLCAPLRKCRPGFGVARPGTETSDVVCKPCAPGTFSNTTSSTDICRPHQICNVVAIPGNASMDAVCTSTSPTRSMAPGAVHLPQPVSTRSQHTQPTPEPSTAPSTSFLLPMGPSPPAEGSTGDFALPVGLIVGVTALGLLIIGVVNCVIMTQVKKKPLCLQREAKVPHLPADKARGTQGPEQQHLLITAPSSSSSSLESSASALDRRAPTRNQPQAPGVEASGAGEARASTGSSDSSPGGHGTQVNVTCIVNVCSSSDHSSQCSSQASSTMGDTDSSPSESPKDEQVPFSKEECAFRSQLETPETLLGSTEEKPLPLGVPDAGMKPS", "assay": "Binding affinity to human Tumor necrosis factor receptor 2 by surface plasmon resonance method", "procedure,_shortened": "as §3"}}, "note": "pIC50: −log10 of the molar value. The source made the active and inactive calls. The calls are words filed in the database; no cut-off is given here. Non-standard residues stand in square brackets, D forms with d. Residues, ends and D or L forms follow the SMILES beside them. Groups on a side chain read outwards from the residue. Ahx = NCCCCCC(=O)O"}
{"smiles": "C[C@H]1NC(=O)[C@H](CCCCN)NC(=O)[C@@H](C)NC(=O)[C@H](CCCCN)NC(=O)[C@@H](C)NC(=O)[C@H](CCCCN)NC1=O", "values": [{"measurement": "Activity", "setting": "[1]", "result": "inactive"}, {"measurement": "Activity", "setting": "[2]", "result": "inactive"}, {"measurement": "inhibition", "setting": "[3]", "result": "inactive"}, {"measurement": "Activity", "setting": "[4]", "result": "inactive"}, {"measurement": "Activity", "setting": "[5]", "result": "inactive"}, {"measurement": "Activity", "setting": "[6]", "result": "inactive"}, {"measurement": "Activity", "setting": "[7]", "result": "inactive"}, {"measurement": "Activity", "setting": "[8]", "result": "inactive"}]}
{"smiles": "NCCCC[C@H](N)C(=O)NCC(=O)N[C@@H](Cc1ccc(O)cc1)C(=O)N[C@@H](Cc1ccc(O)cc1)C(=O)NCCCCCC(=O)NCCCC[C@@H]1CNC(=O)C[C@H](CCCCNC(=O)CCCCCNC(=O)[C@H](Cc2ccc(O)cc2)NC(=O)[C@H](Cc2ccc(O)cc2)NC(=O)CNC(=O)[C@@H](N)CCCCN)NC[C@H](CCCCNC(=O)CCCCCNC(=O)[C@H](Cc2ccc(O)cc2)NC(=O)[C@H](Cc2ccc(O)cc2)NC(=O)CNC(=O)[C@@H](N)CCCCN)NC(=O)C1", "values": [{"measurement": "pIC50", "setting": "[3]", "result": 7.30}, {"measurement": "Activity", "setting": "[4]", "result": "Active"}, {"measurement": "Activity", "setting": "[9]", "result": "Active"}, {"measurement": "Activity", "setting": "[6]", "result": "Active"}, {"measurement": "Activity", "setting": "[7]", "result": "Active"}, {"measurement": "Activity", "setting": "[8]", "result": "Active"}]}
{"smiles": "C[C@H]1NC(=O)[C@H](CCCCNC(=O)CCCCCNC(=O)[C@H](Cc2ccc(O)cc2)NC(=O)[C@H](Cc2ccc(O)cc2)NC(=O)CNC(=O)[C@@H](N)CCCCN)NC(=O)[C@@H](C)NC(=O)[C@H](CCCCNC(=O)CCCCCNC(=O)[C@H](Cc2ccc(O)cc2)NC(=O)[C@H](Cc2ccc(O)cc2)NC(=O)CNC(=O)[C@@H](N)CCCCN)NC(=O)[C@@H](C)NC(=O)[C@H](CCCCNC(=O)CCCCCNC(=O)[C@H](Cc2ccc(O)cc2)NC(=O)[C@H](Cc2ccc(O)cc2)NC(=O)CNC(=O)[C@@H](N)CCCCN)NC1=O", "note": "(cyclo(K([Ahx-Tyr-Tyr-Gly-Lys])[dA]K([Ahx-Tyr-Tyr-Gly-Lys])[dA]K([Ahx-Tyr-Tyr-Gly-Lys])[dA]))", "values": [{"measurement": "Activity", "setting": "[1]", "result": "Active"}, {"measurement": "Activity", "setting": "[2]", "result": "Active"}, {"measurement": "pIC50", "setting": "[3]", "result": 7.11}, {"measurement": "Activity", "setting": "[10]", "result": "inactive"}, {"measurement": "Activity", "setting": "[11]", "result": "inactive"}, {"measurement": "Activity", "setting": "[4]", "result": "Active"}, {"measurement": "Activity", "setting": "[12]", "result": "inactive"}, {"measurement": "Activity", "setting": "[5]", "result": "Active"}, {"measurement": "Activity", "setting": "[13]", "result": "Active"}, {"measurement": "Activity", "setting": "[14]", "result": "inactive"}, {"measurement": "Activity", "setting": "[15]", "result": "Active"}, {"measurement": "Activity", "setting": "[6]", "result": "Active"}, {"measurement": "Activity", "setting": "[7]", "result": "Active"}, {"measurement": "Activity", "setting": "[16]", "result": "inactive"}, {"measurement": "Activity", "setting": "[17]", "result": "Active"}, {"measurement": "Activity", "setting": "[18]", "result": "inactive"}, {"measurement": "Activity", "setting": "[8]", "result": "Active"}]}
